# Test results published in ChEMBL document CHEMBL4339192, “De Novo Designed Amphipathic α-Helical Antimicrobial Peptides Incorporating Dab and Dap Residues on the Polar Face To Treat the Gram-Negative Pathogen, Acinetobacter baumannii” (J Med Chem, 2019).
# Where a SMILES comes first, the peptide text is derived from it. [ ]: non-standard residue; d: D form. Dab = NCC[C@H](N)C(=O)O
# Key:
# Acinetobacter baumannii [1] = experiment: Antibacterial activity against Acinetobacter baumannii isolate 9383370 measured after 24 hrs by microtiter dilution method; format: functional; conditions: isolate 9383370, 24 h
# How it was run: (§1)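 Broth microdilution in Mueller-Hinton (MH) medium. […] Plates were incubated 24 h at 37 °C. MIC was the lowest peptide concentration that inhibited growth, based on three sets of replicates.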
# Acinetobacter baumannii [2] = experiment: Antibacterial activity against Acinetobacter baumannii isolate 952654 measured after 24 hrs by microtiter dilution method; format: functional; conditions: isolate 952654, 24 h; how it was run: as §1
# Acinetobacter baumannii [3] = experiment: Antibacterial activity against Acinetobacter baumannii isolate 977751 measured after 24 hrs by microtiter dilution method; format: functional; conditions: isolate 977751, 24 h; how it was run: as §1
# Acinetobacter baumannii [4] = experiment: Antibacterial activity against polymyxin B/colistin-resistant Acinetobacter baumannii M89953 measured after 24 hrs by microtiter dilution method; format: functional; conditions: M89953, 24 h; how it was run: as §1
# Acinetobacter baumannii [5] = experiment: Antibacterial activity against polymyxin B/colistin-resistant Acinetobacter baumannii M89941 measured after 24 hrs by microtiter dilution method; format: functional; conditions: M89941, 24 h; how it was run: as §1
# Acinetobacter baumannii [6] = experiment: Antibacterial activity against polymyxin B/colistin-resistant Acinetobacter baumannii M89949 measured after 24 hrs by microtiter dilution method; format: functional; conditions: M89949, 24 h; how it was run: as §1
# Acinetobacter baumannii [7] = experiment: Antibacterial activity against Acinetobacter baumannii isolate 1021371 measured after 24 hrs by microtiter dilution method; format: functional; conditions: isolate 1021371, 24 h; how it was run: as §1
# [8] = Therapeutic index, ratio of HC50 for human RBC to MIC for polymyxin B/colistin-resistant Acinetobacter baumannii M89941; format: toxicity; conditions: human red blood cells, read-out: TI
# How it was run: (§2)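 T.I. = HC50/MIC. For HC50, peptide (quantified by amino acid analysis) was two-fold serially diluted over 12 concentrations up to 1000 μg/mL. It was incubated with 1% fresh human erythrocytes in PBS, pH 7.4, for 18 h at 37 °C. After 800g centrifugation, hemoglobin was read at 570 nm against water (100%) and no-peptide (0%) controls. HC50 came from a lysis-versus-concentration plot, average of 3 replicates.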
# [9] = Therapeutic index, ratio of HC50 for human RBC to MIC for polymyxin B/colistin-resistant Acinetobacter baumannii M89955; format: toxicity; conditions: human red blood cells, read-out: TI; how it was run: as §2
# Acinetobacter baumannii [10] = experiment: Antibacterial activity against Acinetobacter baumannii isolate 1007660 measured after 24 hrs by microtiter dilution method; format: functional; conditions: isolate 1007660, 24 h; how it was run: as §1
# [11] = Therapeutic index, ratio of HC50 for human RBC to MIC for polymyxin B/colistin-resistant Acinetobacter baumannii M89963; format: toxicity; conditions: human red blood cells, read-out: TI; how it was run: as §2
# Acinetobacter baumannii [12] = experiment: Antibacterial activity against Acinetobacter baumannii isolate 1017395 measured after 24 hrs by microtiter dilution method; format: functional; conditions: isolate 1017395, 24 h; how it was run: as §1
# [13] = Therapeutic index, ratio of HC50 for human RBC to MIC for polymyxin B/colistin-resistant Acinetobacter baumannii M89951; format: toxicity; conditions: human red blood cells, read-out: TI; how it was run: as §2
# Acinetobacter baumannii [14] = experiment: Antibacterial activity against polymyxin B/colistin-resistant Acinetobacter baumannii M89955 measured after 24 hrs by microtiter dilution method; format: functional; conditions: M89955, 24 h; how it was run: as §1
# Acinetobacter baumannii [15] = experiment: Antibacterial activity against polymyxin B/colistin-resistant Acinetobacter baumannii M89951 measured after 24 hrs by microtiter dilution method; format: functional; conditions: M89951, 24 h; how it was run: as §1
# Acinetobacter baumannii [16] = experiment: Antibacterial activity against polymyxin B/colistin-resistant Acinetobacter baumannii M89963 measured after 24 hrs by microtiter dilution method; format: functional; conditions: M89963, 24 h; how it was run: as §1
# Acinetobacter baumannii [17] = experiment: Antibacterial activity against Acinetobacter baumannii isolate 963659 measured after 24 hrs by microtiter dilution method; format: functional; conditions: isolate 963659, 24 h; how it was run: as §1
# Acinetobacter baumannii [18] = experiment: Antibacterial activity against Acinetobacter baumannii isolate 963618 measured after 24 hrs by microtiter dilution method; format: functional; conditions: isolate 963618, 24 h; how it was run: as §1
# Acinetobacter baumannii [19] = experiment: Antibacterial activity against Acinetobacter baumannii isolate 1001611 measured after 24 hrs by microtiter dilution method; format: functional; conditions: isolate 1001611, 24 h; how it was run: as §1
# Acinetobacter baumannii [20] = experiment: Antibacterial activity against Acinetobacter baumannii isolate 1018887 measured after 24 hrs by microtiter dilution method; format: functional; conditions: isolate 1018887, 24 h; how it was run: as §1
# Acinetobacter baumannii [21] = experiment: Antibacterial activity against Acinetobacter baumannii isolate 968886 measured after 24 hrs by microtiter dilution method; format: functional; conditions: isolate 968886, 24 h; how it was run: as §1
# [22] = Therapeutic index, ratio of HC50 for human RBC to MIC for polymyxin B/colistin-resistant Acinetobacter baumannii M89953; format: toxicity; conditions: human red blood cells, read-out: TI; how it was run: as §2
# Acinetobacter baumannii [23] = experiment: Antibacterial activity against Acinetobacter baumannii isolate 1010282 measured after 24 hrs by microtiter dilution method; format: functional; conditions: isolate 1010282, 24 h; how it was run: as §1
# Acinetobacter baumannii [24] = experiment: Antibacterial activity against Acinetobacter baumannii isolate 961997 measured after 24 hrs by microtiter dilution method; format: functional; conditions: isolate 961997, 24 h; how it was run: as §1
# [25] = Hemolytic activity against human RBC measured after 18 hrs by spectrophotometric method; format: ADME, cell-based, Erythrocyte; conditions: human red blood cells (erythrocytes)
# How it was run: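 Peptide (amount by amino acid analysis), two-fold serial dilutions at 12 concentrations up to 1000 μg/mL, with 1% human erythrocytes in PBS pH 7.4, 37 °C, 18 h. Unlysed cells removed by centrifugation (800g); hemoglobin read at 570 nm. Water-lysed cells = 100%, no-peptide cells = 0%. HC50 from plot of % lysis vs concentration (μM), average of 3 replicates.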
# Acinetobacter baumannii [26] = experiment: Ratio of MIC for Acinetobacter baumannii 649 measured in presence of 25% human serum to MIC for Acinetobacter baumannii 649 in absence of 25% human serum; format: functional
# How it was run: (§3)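 Blood strain 649 was tested by MH broth microdilution with and without 25% (v/v) human serum added to the medium. The test used a final inoculum of 5 × 10^5 cfu/mL and incubation at 37 °C. The ratio is the MIC in serum over the MIC in MH alone.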
# Acinetobacter baumannii [27] = experiment: Antibacterial activity against Acinetobacter baumannii isolate 1010245 measured after 24 hrs by microtiter dilution method; format: functional; conditions: isolate 1010245, 24 h; how it was run: as §1
# Acinetobacter baumannii [28] = experiment: Antibacterial activity against Acinetobacter baumannii isolate 965463 measured after 24 hrs by microtiter dilution method; format: functional; conditions: isolate 965463, 24 h; how it was run: as §1
# Acinetobacter baumannii [29] = experiment: Antibacterial activity against polymyxin B/colistin-resistant Acinetobacter baumannii M89952 measured after 24 hrs by microtiter dilution method; format: functional; conditions: M89952, 24 h; how it was run: as §1
# [30] = Therapeutic index, ratio of HC50 for human RBC to MIC for polymyxin B/colistin-resistant Acinetobacter baumannii M89949; format: toxicity; conditions: human red blood cells, read-out: TI; how it was run: as §2
# Acinetobacter baumannii [31] = experiment: Antibacterial activity against Acinetobacter baumannii 649 measured after 24 hrs by microtiter dilution method; format: functional; conditions: Acinetobacter baumannii, 649, 24 h; how it was run: as §1
# Acinetobacter baumannii [32] = experiment: Antibacterial activity against Acinetobacter baumannii isolate 1035794 measured after 24 hrs by microtiter dilution method; format: functional; conditions: isolate 1035794, 24 h; how it was run: as §1
# Acinetobacter baumannii [33] = experiment: Antibacterial activity against Acinetobacter baumannii isolate 981650 measured after 24 hrs by microtiter dilution method; format: functional; conditions: isolate 981650, 24 h; how it was run: as §1
# Acinetobacter baumannii [34] = experiment: Antibacterial activity against Acinetobacter baumannii isolate 1002956 measured after 24 hrs by microtiter dilution method; format: functional; conditions: isolate 1002956, 24 h; how it was run: as §1
# Acinetobacter baumannii [35] = experiment: Antibacterial activity against Acinetobacter baumannii isolate 1035166 measured after 24 hrs by microtiter dilution method; format: functional; conditions: isolate 1035166, 24 h; how it was run: as §1
# [36] = Therapeutic index, ratio of HC50 for human RBC to MIC for polymyxin B/colistin-resistant Acinetobacter baumannii M89952; format: toxicity; conditions: human red blood cells, read-out: TI; how it was run: as §2
# Acinetobacter baumannii [37] = experiment: Antibacterial activity against Acinetobacter baumannii isolate 964304 measured after 24 hrs by microtiter dilution method; format: functional; conditions: isolate 964304, 24 h; how it was run: as §1
# Acinetobacter baumannii [38] = experiment: Antibacterial activity against Acinetobacter baumannii 649 measured after 24 hrs in presence of 25% human serum by microtiter dilution method; format: functional; conditions: Acinetobacter baumannii, 649, 24 h; how it was run: as §3
smiles,measurement,setting,value
CC(=O)N[C@H](CCCCN)C(=O)N[C@H](CC(C)C)C(=O)N[C@@H](CCN)C(=O)N[C@H](CO)C(=O)N[C@H](CC(C)C)C(=O)N[C@H](CC(C)C)C(=O)N[C@@H](CCN)C(=O)N[C@@H](C(=O)N[C@H](CC(C)C)C(=O)N[C@H](CO)C(=O)N[C@@H](CCN)C(=O)N[C@H](C)C(=O)N[C@H](C)C(=O)N[C@H](C)C(=O)N[C@H](C)C(=O)N[C@H](C)C(=O)N[C@H](CC(C)C)C(=O)N[C@@H](CCN)C(=O)N[C@@H](C(=O)N[C@H](CC(C)C)C(=O)N[C@H](CC(C)C)C(=O)N[C@@H](CCN)C(=O)N[C@H](C)C(=O)N[C@H](CC(C)C)C(=O)N[C@H](CO)C(=O)N[C@@H](CCN)C(N)=O)[C@H](C)O)[C@H](C)O (Ac-[dK][dL][Dab][dS][dL][dL][Dab][dT][dL][dS][Dab][dA][dA][dA][dA][dA][dL][Dab][dT][dL][dL][Dab][dA][dL][dS][Dab]-NH2),MIC,Acinetobacter baumannii [1],1.5 µM
same,MIC,Acinetobacter baumannii [2],0.8 µM
same,MIC,Acinetobacter baumannii [3],3.1 µM
same,MIC,Acinetobacter baumannii [4],0.8 µM
same,MIC,Acinetobacter baumannii [5],1.5 µM
same,MIC,Acinetobacter baumannii [6],0.8 µM
same,MIC,Acinetobacter baumannii [7],0.8 µM
same,selectivity ratio,[8],8.6
same,selectivity ratio,[9],8.6
same,MIC,Acinetobacter baumannii [10],0.8 µM
same,selectivity ratio,[11],8.6
same,MIC,Acinetobacter baumannii [12],0.8 µM
same,selectivity ratio,[13],8.6
same,MIC,Acinetobacter baumannii [14],0.8 µM
same,MIC,Acinetobacter baumannii [15],0.8 µM
same,MIC,Acinetobacter baumannii [16],0.8 µM
same,MIC,Acinetobacter baumannii [17],0.4 µM
same,MIC,Acinetobacter baumannii [18],0.8 µM
same,MIC,Acinetobacter baumannii [19],0.8 µM
same,MIC,Acinetobacter baumannii [20],0.5 µM
same,MIC,Acinetobacter baumannii [21],0.8 µM
same,selectivity ratio,[22],8.6
same,MIC,Acinetobacter baumannii [23],0.8 µM
same,MIC,Acinetobacter baumannii [24],0.8 µM
same,HC50 at 18 h,[25],7.7 µM
same,Ratio,Acinetobacter baumannii [26],4
same,MIC,Acinetobacter baumannii [27],0.8 µM
same,MIC,Acinetobacter baumannii [28],0.8 µM
same,MIC,Acinetobacter baumannii [29],0.8 µM
same,selectivity ratio,[30],8.6
same,MIC,Acinetobacter baumannii [31],0.8 µM
same,MIC,Acinetobacter baumannii [32],0.8 µM
same,MIC,Acinetobacter baumannii [33],0.4 µM
same,MIC,Acinetobacter baumannii [34],0.8 µM
same,MIC,Acinetobacter baumannii [35],0.8 µM
same,selectivity ratio,[36],8.6
same,MIC,Acinetobacter baumannii [37],1.5 µM
same,MIC,Acinetobacter baumannii [38],3 µM
